Test results: ChEMBL document CHEMBL1122512, “Investigations on the chemistry of berbanes. 10. Synthesis of raunescinone analogues with hypotensive and antihypertensive activity” (1984)

Experiments:
Rattus norvegicus [1] = assay: Change in blood pressure after 12 hours of dosing was measured in conscious normotensive male rats at a dose of 5 mg/kg administered intraperitoneally in 5 rats; format: functional; details: route intraperitoneal
Outline: (§1)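 Conscious normotensive male rats (250–300 g) were restrained in Plexiglass tubes kept at 37 °C. Systolic pressure was read indirectly at the tail root using a tail cuff and a sphygmomanometer with a crystal-microphone pulse pick-up. Dosing was intraperitoneal, and change from the pre-dose value was followed to 48 h.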

[2] = Ratio of performance time under the effect and corresponding control performance time; format: functional
Outline: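 Female mice (20–25 g), in groups of 10, were trained on a 3 cm rod at 15 rpm and tested 6 h after intraperitoneal dosing. The activity ratio is the group performance time under drug divided by the control group performance time.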

Rattus norvegicus [3] = assay: Change in heart rate after 12 hours of dosing was measured in conscious normotensive male rats at a dose of 5 mg/kg administered intraperitoneally in 5 rats; format: functional; details: route intraperitoneal
Outline: (§2)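 Heart rate was recorded electronically through the blood-pressure recorder during tail-cuff measurement in conscious normotensive male rats (250–300 g), restrained in Plexiglass tubes at 37 °C. Dosing was intraperitoneal, and change from the pre-dose rate was followed to 48 h.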

Rattus norvegicus [4] = assay: Change in blood pressure after 6 hours of dosing was measured in conscious normotensive male rats at a dose of 5 mg/kg administered intraperitoneally in 5 rats; format: functional; details: route intraperitoneal; outline: as §1
Mus musculus [5] = species on record: Mus musculus; assay: Compound was evaluated for its lack of depresant effect on the CNS as measured by the forced coordinated motor activity on 10 mice; format: functional
Rattus norvegicus [6] = assay: Change in blood pressure after 24 hours of dosing was measured in conscious normotensive male rats at a dose of 5 mg/kg administered intraperitoneally in 5 rats; format: functional; details: route intraperitoneal; outline: as §1
Rattus norvegicus [7] = assay: Change in blood pressure after 48 hours of dosing was measured in conscious normotensive male rats at a dose of 5 mg/kg administered intraperitoneally in 5 rats; format: functional; details: route intraperitoneal; outline: as §1
Rattus norvegicus [8] = assay: Heart rate was measured prior to dosing in conscious normotensive male rats at a dose of 5 mg/kg administered intraperitoneally in 5 rats; format: functional; details: route intraperitoneal; outline: as §2
Rattus norvegicus [9] = assay: Change in blood pressure after 3 hours of dosing was measured in conscious normotensive male rats at a dose of 5 mg/kg administered intraperitoneally in 5 rats; format: functional; details: route intraperitoneal; outline: as §1
Rattus norvegicus [10] = assay: Change in heart rate after 24 hours of dosing was measured in conscious normotensive male rats at a dose of 5 mg/kg administered intraperitoneally in 5 rats; format: functional; details: route intraperitoneal; outline: as §2
Rattus norvegicus [11] = assay: Change in heart rate after 18 hours of dosing was measured in conscious normotensive male rats at a dose of 5 mg/kg administered intraperitoneally in 5 rats; format: functional; details: route intraperitoneal; outline: as §2
Mus musculus [12] = assay: Lack of depressant effect on the CNS as measured by the forced coordinated motor activity on mice was expressed as time elapsed from dosing required to obtain maximum hypotensive or antihypertensive effect; format: functional, Central nervous system
Rattus norvegicus [13] = assay: Change in blood pressure after 18 hours of dosing was measured in conscious normotensive male rats at a dose of 5 mg/kg administered intraperitoneally in 5 rats; format: functional; details: route intraperitoneal; outline: as §1
Rattus norvegicus [14] = assay: Change in heart rate after 48 hours of dosing was measured in conscious normotensive male rats at a dose of 5 mg/kg administered intraperitoneally in 5 rats; format: functional; details: route intraperitoneal; outline: as §2
Rattus norvegicus [15] = assay: Change in heart rate after 3 hours of dosing was measured in conscious normotensive male rats at a dose of 5 mg/kg administered intraperitoneally in 5 rats; format: functional; details: route intraperitoneal; outline: as §2
Rattus norvegicus [16] = assay: Change in heart rate after 6 hours of dosing was measured in conscious normotensive male rats at a dose of 5 mg/kg administered intraperitoneally in 5 rats; format: functional; details: route intraperitoneal; outline: as §2
Rattus norvegicus [17] = assay: Systolic blood pressure was measured prior to dosing in conscious normotensive male rats at a dose of 5 mg/kg administered intraperitoneally in 5 rats; format: functional; details: route intraperitoneal; outline: as §1

SMILES: COC(=O)[C@H]1[C@H]2C[C@@H]3c4[nH]c5cc(OC)ccc5c4CCN3C[C@H]2C[C@@H](OC(=O)c2cc(OC)c(OC)c(OC)c2)[C@@H]1OC [RESERPINE]
- Change in BP (Rattus norvegicus [1]): -16
- Activity ratio [2]: < 0.08
- Change in heart rate (Rattus norvegicus [3]): -40
- Change in BP (Rattus norvegicus [4]): -23
- Group performance time (Mus musculus [5]): 9 s
- Change in BP (Rattus norvegicus [6]): -12
- Change in BP (Rattus norvegicus [7]): -7
- Heart rate (Rattus norvegicus [8]): 364 beats min-1
- Change in BP (Rattus norvegicus [9]): -18
- Change in heart rate (Rattus norvegicus [10]): -32
- Change in heart rate (Rattus norvegicus [11]): -40
- Time (Mus musculus [12]): 6 h
- Change in BP (Rattus norvegicus [13]): -10
- Change in heart rate (Rattus norvegicus [14]): -10
- Change in heart rate (Rattus norvegicus [15]): -34
- Change in heart rate (Rattus norvegicus [16]): -44
- BP (Rattus norvegicus [17]): 117 mmHg
